Measurements collected from several papers.
Lines come from different studies, so protocols differ.
Si: Sucrase-isomaltase, intestinal (Si, Rattus norvegicus, UniProt P23739)
Abl2: Abl2 (Mus musculus, UniProt Q4JIM5)
BRD1 bromodomain: Bromodomain-containing protein 1, bromodomain (BRD1, Homo sapiens, UniProt O95696)

Structure (SMILES)	target	test	system	conditions	endpoint	result
COc1cc(Cl)c(C(=O)N[C@@H](CN[C@H]2CC[C@@H](N)CC2)Cc2ccc(C#N)cc2)cc1-c1ccc(CN[C@H](C)c2ccc(C)cc2)o1	Eukaryotic translation initiation factor 2-alpha kinase 1 (EIF2AK1, Homo sapiens, UniProt Q9BQI3)	enzyme activity, inhibitor		1 µM	remaining activity	93%
O=C1OC[C@H]2OC(=O)c3cc(O)c(O)c(O)c3-c3c(O)c(O)c(O)c4c3C(=O)O[C@H]([C@H]3OC(=O)c5c-4c(O)c(O)c(O)c5[C@H]3O)[C@@H]2OC(=O)c2cc(O)c(O)c(O)c2-c2c1cc(O)c(O)c2O	Si	enzyme activity, inhibitor		200 µg/mL	inhibition	52.8%
O=C(c1ccc(Cl)cc1)N(Cc1ccccc1)C1CCCCC1	Glucocorticoid receptor (NR3C1, Homo sapiens, UniProt P04150)	cell-free assay		10 µM	inhibition	28.5%
Cc1ccc(Nc2nccc(N(C)c3ccc4c(C)n(C)nc4c3)n2)cc1S(N)(=O)=O	Abl2	enzyme activity, inhibitor		10 µM	inhibition	76%
Cn1c2c(c3ccc(Cl)c(Cl)c31)C(C#N)C(C)(C)NC2=O (stereo not shown)	Rhodopsin kinase GRK1 (GRK1, Homo sapiens, UniProt Q15835)	thermal stability, DSF		10 µM	ΔTm	2.7 °C
O=c1c(O[C@@H]2O[C@H](CO)[C@@H](O)[C@H](O)[C@H]2O)c(-c2ccc(O)c(O)c2)oc2cc(O)cc(O)c12	Si	enzyme activity, inhibitor		50 µg/mL	inhibition	30.8%
CCCc1c(-c2ccc(O)cc2)nn(-c2ccc(O)cc2)c1-c1ccc(O)cc1	Estrogen receptor (ESR1, Homo sapiens, UniProt P03372)	reporter gene, agonist, luciferase	U2OS		Emax	120%
Cc1cnc(NC2CCOCC2)nc1-n1cnc(C(=O)NC(CN)c2cc(F)cc(Cl)c2)c1 (stereo not shown)	Abl2	enzyme activity, inhibitor, radiometric		1 µM	remaining activity	102%
Cc1ccc(C(=O)Nc2ccc(CN3CCN(C)CC3)c(C(F)(F)F)c2)cc1C#Cc1cnc2cccnn12	Serine/threonine-protein kinase RIO2 (RIOK2, Homo sapiens, UniProt Q9BVS4)	enzyme activity, inhibitor		23.5 nM	remaining activity	88%
C[S+]([O-])c1ccc(-c2nc(-c3ccncc3)c(-c3ccc(F)cc3)[nH]2)cc1 (stereo not shown)	BRD1 bromodomain	thermal stability, DSF		10 µM	ΔTm	-0.23 °C
Nc1ncnc2occ(-c3ccc(NC(=O)Nc4cc(C(F)(F)F)ccc4F)cc3)c12	Phosphatidylinositol 3-kinase catalytic subunit type 3 (PIK3C3, Homo sapiens, UniProt Q8NEB9)	cell-free assay		20 µM	remaining signal	73%
O=c1c(O[C@@H]2O[C@@H](CO)[C@H](O)[C@H]2O)c(-c2ccc(O)c(O)c2)oc2cc(O)cc(O)c12	Si	enzyme activity, inhibitor		200 µg/mL	inhibition	58.3%
O=C(Nc1cccc(-c2ccn[nH]2)c1)c1cccc2cn[nH]c12	pqsE (Pseudomonas aeruginosa, UniProt P20581)	thermal stability, DSF		100 µM	ΔTm	3.4 °C
CCOCc1nc(O)c(-c2nnc(Cc3ccc(Cl)cn3)o2)c(O)c1-c1c(OC)cccc1OC	Apelin receptor (APLNR, Homo sapiens, UniProt P35414)	binding, radioligand			kon	5.17e+06 M⁻¹ s⁻¹
NS(=O)(=O)c1ccc(Nc2nc(-c3ccc(F)cc3)c3ccccc3n2)cc1	BRD1 bromodomain	binding, competition with immobilised ligand		1 µM	remaining binding	2%
O=C(c1ccc(F)cc1)N(Cc1ccccc1)C1CCCCC1	5-hydroxytryptamine receptor 1A (HTR1A, Homo sapiens, UniProt P08908)	ligand displacement, radioligand		10 µM	inhibition	2%
